Experimental data from different studies.
Organism: Acinetobacter baumannii
Effect on: microbial growth

SMILES	method	strain	time	setting	MIC
N=C(N)c1ccc(OCc2ccc(Br)cc2COc2ccc(C(=N)N)cc2)cc1	broth dilution	ATCC17978	–	–	> 200 µg/mL
CCCCCCC/C=C/C(=O)N1C(=O)/C(=C(\O)c2ccc(OCOCCOC)cc2)C(=O)C1CC(C)C (stereo not drawn)	–	ATCC19606	–	–	200 µg/mL
COc1c2c(c(O)c3cc(F)ccc13)C(=O)C1=C(O)[C@]3(O)C(=O)C(C(N)=O)=C(O)[C@@H](N(C)C)[C@@H]3C[C@@H]1C2	broth dilution	ATCC19606	–	–	2 µg/mL
CCCCCCC/C=C/C(=O)N1CC(=O)/C(=C(\C)O)C1=O	–	ATCC19606	–	–	100 µg/mL
CN(C)[C@@H]1C(O)=C(C(N)=O)C(=O)[C@@]2(O)C(O)=C3C(=O)c4c(cc5ccc(CN(C)S(C)(=O)=O)cc5c4O)C[C@H]3C[C@@H]12	broth dilution	ATCC19606	–	–	32 µg/mL
O=C(O)c1ccc(-n2cc(/C=N/Nc3cccc(Br)c3)c(-c3cccc(F)c3)n2)cc1	–	ATCCBAA1605	–	–	12.5 µg/mL
Cc1nc(Cl)c2c(c1O)C(=O)C1=C(O)[C@]3(O)C(=O)C(C(N)=O)=C(O)[C@@H](N(C)C)[C@@H]3C[C@@H]1C2.Cl	broth dilution	ATCC19606	–	–	4 µg/mL
N=C(N)c1ccc(OCc2ccccc2COc2ccc(C(=N)N)cc2)cc1	broth dilution	ATCC17978	–	–	> 200 µg/mL
CCCCCCC/C=C/C(=O)N1C(=O)/C(=C(\O)C2CCNCC2)C(=O)C1CC(C)C (stereo not drawn)	–	ATCC19606	–	–	50 µg/mL
NC[C@H]1O[C@H](O[C@H]2[C@H](O)[C@@H](O[C@H]3O[C@H](CO)[C@@H](O)[C@H](N)[C@H]3O)[C@H](N)C[C@@H]2N)[C@H](N)C[C@@H]1O	broth dilution	–	–	–	2.6 µM
N#Cc1ccc(N/N=C/c2cn(-c3ccc(C(=O)O)cc3)nc2-c2ccc(F)cc2)cc1	–	ATCCBAA1605	–	–	> 25 µg/mL
CC(C)CNc1nc(Cl)c2c(c1O)C(=O)C1=C(O)[C@]3(O)C(=O)C(C(N)=O)=C(O)[C@@H](N(C)C)[C@@H]3C[C@@H]1C2.Cl.Cl.Cl	broth dilution	ATCC19606	–	–	2 µg/mL
C[C@@H](O)[C@H]1C(=O)N2C(C(=O)O)=C(SCCN=CN)C[C@H]12	broth dilution	KCCM40203	16 h	–	1 µM
O=C(O)c1ccc(-n2cc(/C=N/Nc3cccc(F)c3)c(-c3ccc4ccccc4c3)n2)cc1	–	ATCCBAA1605	–	–	25 µg/mL
CC1(C)S[C@@H]2[C@H](NC(=O)C(C(=O)O)c3ccccc3)C(=O)N2[C@H]1C(=O)O (stereo partly drawn)	broth dilution	–	–	clinical isolate	> 200 µM
CN(C)[C@@H]1C(O)=C(C(N)=O)C(=O)[C@@]2(O)C(O)=C3C(=O)c4c(O)cnc(-c5ccccc5)c4C[C@H]3C[C@@H]12.Cl.Cl	broth dilution	ATCC19606	–	–	0.125 µg/mL
CNC(C)C1CCC(N)C(OC2C(N)CC(N)C(OC3OCC(C)(O)C(NC)C3O)C2O)O1 (stereo not drawn)	–	–	–	–	0.5 to 1 µg/mL
O=C(CCCCCCCC[P+](c1ccccc1)(c1ccccc1)c1ccccc1)Nc1cc(O)c(O)c(O)c1.[Br-]	broth dilution	ATCC19606	18 h	–	> 32 µg/mL
C/C(O)=C1\C(=O)C(CC(C)C)N(C(=O)C=Cc2ccccc2)C1=O (stereo not drawn)	–	ATCC19606	–	–	> 200 µg/mL
NC1CCCCc2c1[nH]c1ccc(Br)cc21 (stereo not drawn)	broth dilution	ATCC19606	–	–	16 µg/mL
O=C(CCCCCCCCCC[P+](c1ccccc1)(c1ccccc1)c1ccccc1)Nc1ccc(O)c(O)c1.[Br-]	broth dilution	ATCC19606	18 h	–	> 32 µg/mL
CO[C@@H](C(N)=O)[C@H](NC(=O)c1ccc(NC(=O)c2ccc(C#N)cc2)cc1)C(=O)Nc1ccc(C(=O)Nc2ccc(C(=O)Nc3ccc(C(=O)O)cc3)c(O)c2OC(C)C)cc1	–	DSM30008	–	–	1 µg/mL
CNc1cccc2c(O)c3c(cc12)C[C@H]1C[C@H]2[C@H](N(C)C)C(O)=C(C(N)=O)C(=O)[C@@]2(O)C(O)=C1C3=O	broth dilution	ATCC19606	–	–	> 32 µg/mL
CNC(=O)c1cc(Oc2ccc(NC(=O)Nc3ccc(Cl)c(C(F)(F)F)c3)cc2)ccn1	–	DSM30007	–	–	> 100 µM
N=C(N)NN=Cc1ccc(OC/C=C\COc2ccc(C=NNC(=N)N)cc2)cc1	–	ATCC19606	16 h	–	≤ 51 µg/mL
CN[C@@H]1[C@H](O[C@H]2[C@H](O[C@H]3[C@H](O)[C@@H](O)[C@H](N=C(N)N)[C@@H](O)[C@@H]3N=C(N)N)O[C@@H](C)[C@]2(O)C=O)O[C@@H](CO)[C@H](O)[C@H]1O	–	ATCC19606	–	–	> 2000 µg/mL
CC(C)(O/N=C(\C(=O)N[C@@H]1C(=O)N2C(C(=O)[O-])=C(C[n+]3ccccc3)CS[C@H]12)c1csc(N)n1)C(=O)O	broth dilution	ATCC19606	–	–	4 µg/mL
O=C(CCc1cc(O)c(O)c(O)c1)NCCCCCCCC[P+](c1ccccc1)(c1ccccc1)c1ccccc1.[Br-]	broth dilution	ATCC19606	18 h	–	> 32 µg/mL
CN(C)c1ccc(O)c2c1C[C@H]1C[C@H]3[C@H](N(C)C)C(O)=C(C(N)=O)C(=O)[C@@]3(O)C(O)=C1C2=O	broth dilution	ATCC19606	–	–	0.063 µg/mL
CN[C@H](CC(C)C)C(=O)N[C@H]1C(=O)N[C@@H](CC(N)=O)C(=O)N[C@H]2C(=O)N[C@H]3C(=O)N[C@H](C(=O)N[C@H](C(=O)O)c4cc(O)cc(O)c4-c4cc3ccc4O)[C@H](O)c3ccc(c(Cl)c3)Oc3cc2cc(c3O[C@@H]2O[C@H](CO)[C@@H](O)[C@H](O)[C@H]2O[C@H]2C[C@](C)(N)[C@H](O)[C@H](C)O2)Oc2ccc(cc2Cl)[C@H]1O	broth dilution	BAA747	–	–	> 128 µM
